Results: ChEMBL document CHEMBL1833946, “Synthesis of β-functionalized temoporfin derivatives for an application in photodynamic therapy” (Bioorg Med Chem Lett, 2011)
Active and inactive are the calls of the source. The calls are words filed in the database; no cut-off is given here.

Columns and labels:
[1] = Chemical stability of the compound; assay type: physicochemical
HT-29 [2] = assay: Cytotoxicity against human HT29 cells under dark condition at 2 uM after 24 hrs by XTT assay in presence of 10% heat-inactivated fetal calf serum; assay type: functional, cell-based
How it was run: (§1)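 HT-29 human colon adenocarcinoma cells seeded at 2 × 10⁴ cells/well. Incubated 24 h with 2 or 10 μM sensitizer (final, diluted from 2 mM DMSO stock) in phenol-red-free RPMI 1640 with 10% FCS. Cells kept without irradiation for dark toxicity. Viability measured by XTT absorbance.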

HT-29 [3] = assay: Cytotoxicity against human HT29 cells under dark condition at 10 uM after 24 hrs by XTT assay in presence of 10% heat-inactivated fetal calf serum; assay type: functional, cell-based; how it was run: as §1
HT-29 [4] = assay: Phototoxicity against human HT29 cells irradiated with 652 nm diode laser at the rate of 50 J/cm'2 at 2 uM after 24 hrs by XTT assay in presence of 10% heat-inactivated fetal calf serum; assay type: functional, cell-based
How it was run: (§2)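 HT-29 cells seeded at 2 × 10⁴ cells/well. Loaded 24 h with 2 or 10 μM sensitizer (final; from 2 mM DMSO stock kept dark at 4 °C) in phenol-red-free RPMI 1640 plus 10% FCS. Irradiated at room temperature with a 652 nm diode laser, 100 mW/cm², 50 J/cm². Viability read by XTT absorbance.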

HT-29 [5] = assay: Phototoxicity against human HT29 cells irradiated with 652 nm diode laser at the rate of 50 J/cm'2 at 10 uM after 24 hrs by XTT assay in presence of 10% heat-inactivated fetal calf serum; assay type: functional, cell-based; how it was run: as §2

SMILES | Stability [1] | Activity (HT-29 [2]) | Activity (HT-29 [3]) | Activity (HT-29 [4]) | Activity (HT-29 [5])
Oc1cccc(-c2c3nc(c(-c4cccc(O)c4)c4ccc([nH]4)c(-c4cccc(O)c4)c4nc(c(-c5cccc(O)c5)c5ccc2[nH]5)C(O)(C(F)(F)F)C4(O)C(F)(F)F)C=C3)c1 (stereo not given) | Stable | inactive | inactive | Active | Active
Oc1cccc(-c2c3nc(c(-c4cccc(O)c4)c4ccc([nH]4)c(-c4cccc(O)c4)c4nc(c(-c5cccc(O)c5)c5ccc2[nH]5)C(O)(c2cc(C(F)(F)F)cc(C(F)(F)F)c2)C4(O)c2cc(C(F)(F)F)cc(C(F)(F)F)c2)C=C3)c1 (stereo not given) | Stable | inactive | inactive | inactive | Active
CCCCCCC1(O)c2nc(c(-c3cccc(O)c3)c3ccc([nH]3)c(-c3cccc(O)c3)c3nc(c(-c4cccc(O)c4)c4ccc([nH]4)c2-c2cccc(O)c2)C=C3)C1(O)CCCCCC (stereo not given) | Stable | inactive | inactive | Active | Active
